Measurements published in PubChem BioAssay AID588570 (Sanford-Burnham Center for Chemical Genomics, 2011).
The source made the active and inactive calls.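 How the source made its calls: active means mean IC50 at or below 20 µM in a cell killing test; inactive means the rest.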

Test system: CHO-XBP1 cytotoxicity, ATPlite luminescence, 6 h
Assay: CHO-XBP1 cell viability loss – 6 h exposure, ATPlite luminescence, cytotoxicity control for UPR apoptotic arm activator project, SAR follow-up (AID 588570)
Summary of the method: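 Material: CHO-XBP1 cell line | Quantity: 1000 cells/well | Medium: F12 plus 10% FBS | Doses: Test compound concentration series, final DMSO at most 1% | Times: 16-18 h attachment, 6 h exposure, 37 °C, 5% CO2 | Measured by: ATP-based luminescence with ATPLite 1-Step reagent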

| Compound | IC50 |
| --- | --- |
| O=C(Nc1nc2ccc(Cl)cc2s1)c1ccccn1 | 3.81 µM |
| O=C(Nc1nc2ccc(F)c(F)c2s1)c1ccccn1 | 14 µM |
| O=C(Nc1ccc(S(=O)(=O)N2CCCCC2)cc1)c1ccc([N+](=O)[O-])o1 | > 80 µM (inactive) |
| CC1CCN(S(=O)(=O)c2ccc(NC(=O)c3ccc([N+](=O)[O-])o3)cc2)CC1 | > 80 µM (inactive) |
| O=C(Nc1nc2c(F)cccc2s1)c1ccccn1 | 4.11 µM |
| O=C(Nc1nc2cc(F)ccc2s1)c1ccccn1 | 2.62 µM |
| O=C(Nc1ccc(S(=O)(=O)N2CCC(O)CC2)cc1)c1ccc([N+](=O)[O-])o1 | > 80 µM (inactive) |
| O=C(Nc1ccc(S(=O)(=O)N2CCC(Cl)CC2)cc1)c1ccc([N+](=O)[O-])o1 | > 80 µM (inactive) |
| O=C(Nc1nc2cc(F)c(F)cc2s1)c1ccccn1 | 5.1 µM |
| O=C(Nc1nc2cccc(F)c2s1)c1ccccn1 | 7.08 µM |
| O=C(Nc1nc2c(F)cc(F)cc2s1)c1ccccn1 | 10.7 µM |
| CC(C)(C)C1CCN(S(=O)(=O)c2ccc(NC(=O)c3ccc([N+](=O)[O-])o3)cc2)CC1 | > 80 µM (inactive) |
| O=C(Nc1nc2c(F)ccc(F)c2s1)c1ccccn1 | 32.3 µM (inactive) |
| Cc1cc(C)c2nc(NC(=O)c3ccccn3)sc2c1 | 15.2 µM |
| O=C(Nc1ccc(S(=O)(=O)N2CCCC2)cc1)c1ccc([N+](=O)[O-])o1 | 74.6 µM (inactive) |
| O=C(Nc1nc2c(F)c(F)ccc2s1)c1ccccn1 | 4.29 µM |
| O=C(Nc1ccc(S(=O)(=O)N2CCOCC2)cc1)c1ccc([N+](=O)[O-])o1 | > 80 µM (inactive) |
| O=C(Nc1ccc(S(=O)(=O)C2CCCCC2)cc1)c1ccc([N+](=O)[O-])o1 | > 80 µM (inactive) |
| O=C(Nc1ccc(S(=O)(=O)N2CCOCC2)cc1)c1ccc([N+](=O)[O-])s1 | > 80 µM (inactive) |
| O=C(Nc1nc2cc(F)cc(F)c2s1)c1ccccn1 | 9.35 µM |
| CC1CN(S(=O)(=O)c2ccc(NC(=O)c3ccc([N+](=O)[O-])o3)cc2)CC(C)O1 (stereo not given) | > 80 µM (inactive) |
| O=C(Nc1ccc(S(=O)(=O)C2CCOCC2)cc1)c1ccc([N+](=O)[O-])o1 | > 80 µM (inactive) |
| O=C(Nc1nc2ccc(C(F)(F)F)cc2s1)c1ccccn1 | 4.62 µM |
| CC1(C)CCN(S(=O)(=O)c2ccc(NC(=O)c3ccc([N+](=O)[O-])o3)cc2)CC1 | > 80 µM (inactive) |
| O=C(Nc1ccc(S(=O)(=O)c2ccccc2)cc1)c1ccc([N+](=O)[O-])o1 | > 80 µM (inactive) |
| O=C(Nc1ccc(S(=O)(=O)N2CCC3(CCCCC3)CC2)cc1)c1ccc([N+](=O)[O-])o1 | > 80 µM (inactive) |
| O=C(Nc1ccc(S(=O)(=O)N2CCC(F)CC2)cc1)c1ccc([N+](=O)[O-])o1 | > 80 µM (inactive) |
| O=C(Nc1nc2c(Cl)cc(Cl)cc2s1)c1ccccn1 | > 80 µM (inactive) |
| O=C(Nc1nc2ccc(F)cc2s1)c1ccccn1 | 4.78 µM |
| O=C(Nc1ccc(S(=O)(=O)N2CCNCC2)cc1)c1ccc([N+](=O)[O-])o1 | > 80 µM (inactive) |
